The values below come from publication PMC8621847 (Research in Pharmaceutical Sciences, 2021).

The test system of one data set is HUVEC cell line. The data set is described as follows: MTT cytotoxicity assay, HUVEC normal cell line. The data set is classed as cell-based. The note with it: Homo sapiens, 48 h, read-out: IC50 HUVEC. The procedure, abridged:
(§1)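 Cells grown in RPMI-1640 with 10% FBS and 1% penicillin/streptomycin, seeded at 5-7 × 10^4 per well, 37 °C, 5% CO2. Test compound at final 1, 4, 6, 8, 10, 40, 60, 80 and 100 μM for 48 h. MTT (5 mg/mL in PBS) added for 3 h, formazan dissolved in DMSO, absorbance read at 570 nm. Doxorubicin (20 μM) was the positive control, untreated cells set 100% viability, and medium was the blank. Triplicate, repeated on three days.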

The next data set deals with MCF-7 cell line. The data set is described as follows: MTT cytotoxicity assay, MCF-7 cell line. The data set is classed as cell-based. The note with it: for improvement of cytotoxicity by hybridization, compared with VIIa and VIIb: MCF-7, fused pyrazole hybrids versus benzoxazinones VIIa and VIIb; for cytotoxic effect on MCF-7 cell line (in words): MTT assay. The method, boiled down:
as §1
(Tetrazolium dyes change colour on reduction, which living cells bring about.)

“Also recorded” adds a separate entry of the source.

In the case of `COc1cccc2c1C(=O)c1c(O)c3c(c(O)c1C2=O)C[C@@](O)(C(=O)CO)C[C@@H]3O[C@H]1C[C@H](N)[C@H](O)[C@H](C)O1` [Doxorubicin, reference compound], the IC50 in the data set on HUVEC cell line was 21.17 ± 0.05 µM.
Take `O=C(N/C(=C/c1ccc(Cl)cc1)c1nc2ccccc2c2cc(=O)[nH]n12)c1ccccc1` [IXa, (E)-N-(2-(4-chlorophenyl)-1-(2-oxo-2,3-dihydropyrazolo[1,5-c]quinazolin-5-yl)vinyl)benzamide]: the IC50 in the data set with HUVEC cell line is 79 ± 3.71 µM. Besides, the “improvement of cytotoxicity by hybridization, compared with VIIa and VIIb” value in the data set with MCF-7 cell line is listed as 3-4 times.
With `O=C(N/C(=C/c1ccc([N+](=O)[O-])cc1)c1nc2ccccc2c2cc(=O)[nH]n12)c1ccccc1` [IXb, (E)-N-(2-(4-nitrophenyl)-1-(2-oxo-2,3-dihydropyrazolo[1,5-c]quinazolin-5-yl)vinyl) benzamide], the half-maximal inhibitory concentration (IC50) in the data set with HUVEC cell line worked out at 96.2 ± 4.66 µM. Besides, the “improvement of cytotoxicity by hybridization, compared with VIIa and VIIb” value in the data set on MCF-7 cell line was 3-4 times.
As for `O=C(N/C(=C/c1ccc(Cl)cc1)c1nc2ccccc2c(=O)o1)c1ccccc1` [VIIa, (E)-N-(2-(4-chlorophenyl)-1-(4-oxo-4H-benzo[d][1,3]oxazin-2-yl)vinyl)benzamide], the IC50 in the data set with HUVEC cell line amounted to 72.2 ± 1.5 µM.
Consider `O=C1OC(c2ccccc2)=N/C1=C\c1ccc(Cl)cc1` [Va, (Z)-4-(4-chlorobenzylidene)-2-phenyloxazol-5(4H)-one], for which the concentration for half-maximal inhibition (IC50) in the data set with HUVEC cell line amounted to 96.4 ± 2.22 µM. In the data set with MCF-7 cell line, the “cytotoxic effect on MCF-7 cell line (in words)” value is “no remarkable cytotoxic effect; also recorded: no inhibitory activity”.
As to `O=C1OC(c2ccccc2)=N/C1=C\c1ccc([N+](=O)[O-])cc1` [Vb, (Z)-4-(4-nitrobenzylidene)-2-phenyloxazol-5(4H)-one], the 50% inhibitory concentration (IC50) in the data set on HUVEC cell line turned out to be 93.3 ± 4.11 µM. Moreover, in the data set on MCF-7 cell line, the “cytotoxic effect on MCF-7 cell line (in words)” value is given as “no remarkable cytotoxic effect; also recorded: no inhibitory activity”.
In the case of `Cc1nc2ccccc2c(=O)n1N1C(=O)/C(=C/c2ccc(Cl)cc2)N=C1c1ccccc1` [XIIIa, (Z)-3-(4-(4-chlorobenzylidene)-5-oxo-2-phenyl-4,5-dihydro-1H-imidazol-1-yl)-2-methylquinazolin-4(3H)-one], in the data set on HUVEC cell line, the IC50 stood at 94.41 ± 0.89 µM.
As for `Cc1nc2ccccc2c(=O)n1N1C(=O)/C(=C/c2ccc([N+](=O)[O-])cc2)N=C1c1ccccc1` [XIIIb, (Z)-2-methyl-3-(4-(4-nitrobenzylidene)-5-oxo-2-phenyl-4,5-dihydro-1H-imidazol-1-yl) quinazolin-4(3H)-one], the concentration for half-maximal inhibition (IC50) in the data set with HUVEC cell line was 81.2 ± 6.17 µM.

The IC50 is the midpoint of a concentration-inhibition curve.
